Results pooled from the literature.
Compare with care: the assays were run in different laboratories.
SQLE: Squalene monooxygenase (SQLE, Homo sapiens, UniProt Q14534)
Tspo: Translocator protein (Tspo, Rattus norvegicus, UniProt P16257)
ADRA1A: Alpha-1A adrenergic receptor (ADRA1A, Homo sapiens, UniProt P35348)

SMILES	target	observed	action	technique	cells	pH	Ki
CCN(CC)C(C)CN1c2ccccc2Sc2ccccc21 (stereo not shown)	SQLE	enzyme activity	inhibitor				0.65 µM
CCOC(=O)[C@@]12C[C@@H]1[C@@H](n1cnc3c(NCc4cccc(Cl)c4)nc(C#Cc4ccc(Cl)s4)nc31)[C@H](O)[C@@H]2O	Tspo	cell-free assay		radioligand			0.51 µM
O=C[C@H](O)[C@@H](O)[C@H](O)[C@H](O)COP(=O)(O)O	Hexokinase HKDC1 (Homo sapiens, UniProt Q2TB90)	enzyme activity	inhibitor			pH 8	3400 µM
C=CC(=O)N1C[C@H](Nc2ncnc3[nH]ccc23)CC[C@@H]1C	Solute carrier family 22 member 6 (SLC22A6, Homo sapiens, UniProt Q4U2R8)	transporter uptake	inhibitor		HEK293	pH 7.4	156 µM
N#Cc1ccc2c(c1)N(CCCN1CCC(O)CC1)c1ccccc1S2	SQLE	enzyme activity	inhibitor				0.69 µM
COc1cc2c3c(c1OC)-c1c(OC)ccc(-c4ccc(C#N)cc4)c1CC3N(C)CC2 (stereo not shown)	ADRA1A	cell-free assay		radioligand			0.322 µM
Cc1cc(Oc2ncccc2CN2CCN(c3cccc(Cl)c3Cl)CC2)ccc1-c1c(C)c(=O)[nH]c(=O)n1C	ADRA1A	ligand displacement		radioligand			1.93 µM
O=c1cc(-c2ccc(O)cc2)oc2cc(O[C@@H]3O[C@H](CO)[C@@H](O)[C@H](O)[C@H]3O)cc(O)c12	SQLE	enzyme activity	inhibitor				0.66 µM
Cc1cc(Oc2ncccc2CN2CCN(CCc3ccccc3)CC2)ccc1-c1c(C)c(=O)[nH]c(=O)n1C	ADRA1A	ligand displacement		radioligand			0.296 µM
OC[C@@]12C[C@@H]1[C@@H](n1cnc3c(NC(C4CCC4)C4CCC4)nc(C#Cc4ccc(Cl)s4)nc31)[C@H](O)[C@@H]2O	Tspo	cell-free assay		radioligand			0.67 µM
Cc1cc(Oc2ncccc2CN2CCN(c3ccccc3Cl)CC2)ccc1-c1c(C)c(=O)[nH]c(=O)n1C	ADRA1A	ligand displacement		radioligand			0.93 µM
COc1cc(O)c2c(c1)oc(=O)c1c3cc(O)c(O)cc3oc21	Alpha-glucosidase MAL12 (MAL12, Saccharomyces cerevisiae S288c, UniProt P53341)	enzyme activity	inhibitor				30 µM
COc1ccc(Cl)cc1N1CCN(Cc2cccnc2Oc2ccc(-c3c(C)c(=O)[nH]c(=O)n3C)c(C)c2)CC1	ADRA1A	ligand displacement		radioligand			0.353 µM
COc1cc(C2Oc3cc([C@H]4Oc5cc(O)cc(O)c5C(=O)[C@@H]4O)ccc3OC2CO)ccc1O (stereo partly shown)	SQLE	enzyme activity	inhibitor				1.42 µM
Cc1cc(Oc2ncccc2CN2CCN(c3ccccc3[N+](=O)[O-])CC2)ccc1-c1c(C)c(=O)[nH]c(=O)n1C	ADRA1A	ligand displacement		radioligand			1.98 µM
COc1cc2c3c(c1OC)-c1c(OC)ccc(N4CCOCC4)c1CC3N(C)CC2 (stereo not shown)	ADRA1A	cell-free assay		radioligand			0.643 µM
